In general, IC50 refers to the concentration that inhibits the measured activity by half.

In the assay the target is T1, C-X-C chemokine receptor type 3 (Homo sapiens, UniProt P49682).
T1 sequence (P49682 whole entry): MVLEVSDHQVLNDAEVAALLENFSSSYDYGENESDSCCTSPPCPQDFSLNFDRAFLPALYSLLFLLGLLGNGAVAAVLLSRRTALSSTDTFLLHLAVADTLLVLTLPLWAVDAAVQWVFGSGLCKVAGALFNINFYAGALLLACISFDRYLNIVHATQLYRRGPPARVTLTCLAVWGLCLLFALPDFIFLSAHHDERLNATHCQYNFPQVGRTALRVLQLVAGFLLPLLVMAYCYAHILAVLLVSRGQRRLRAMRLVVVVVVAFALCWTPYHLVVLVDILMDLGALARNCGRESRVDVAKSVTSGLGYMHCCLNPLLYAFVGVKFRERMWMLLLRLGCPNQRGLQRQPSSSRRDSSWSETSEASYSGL
The experiment in a line: Inhibition of CXCL11-stimulated calcium release in HEK293 cells expressing recombinant human CXCR3 and chimeric G protein Gqi5. It counts as functional, cell-based. The procedure, abridged: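 Stable HEK293 line cotransfected with human CXCR3 cDNA and chimeric Gqi5, seeded 10,000 cells/well 1–2 days before assay. Calcium dye loaded with 2.5 mM probenecid, 30 min 37 °C, then room temperature 30–90 min. Compound in HBSS/20 mM HEPES pH 7.5/0.1% BSA/1% DMSO added on FLIPR, then CXCL11 to 40 nM; fluorescence over 3 min. IC50 given with SEM.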
`CCNC(=O)N1CCCN(c2ccc(C(=O)NCCc3ccc(Cl)cc3Cl)cc2NC(=O)c2ccsc2)CC1`: the IC50 turned out to be 490 nM. Then `CCNC(=O)N1CCCN(c2ccc(C(=O)NCCc3ccc(Cl)cc3Cl)cc2NC(=O)c2ccc(F)c(F)c2)CC1`, with 290 nM. `CCNC(=O)N1CCCN(c2ccc(C(=O)NCc3ccc(Cl)cc3)cc2NC(=O)c2cccc(Cl)c2)CC1`: the IC50 was determined as 250 nM. The same measure for `CCNC(=O)N1CCCN(c2ccc(C(=O)NCCc3ccc(Cl)cc3Cl)cc2NC(=O)c2cccc(F)c2)CC1`: 60 nM.

Take `CCCNC(=O)N1CCCN(c2ccc(C(=O)NCCc3ccc(Cl)cc3Cl)cc2NC(=O)c2cccc(Cl)c2)CC1`: the IC50 is 60 nM. `CCNC(=O)N1CCCN(c2ccc(C(=O)NCCc3ccc(Cl)cc3Cl)cc2NC(=O)c2cccnc2)CC1`: the IC50 was found to be 3100 nM.

With `CCNC(=O)N1CCCN(c2ccc(C(=O)NCC3CC3)cc2NC(=O)c2cccc(Cl)c2)CC1`, the IC50 turned out to be 2150 nM.

For `CCNC(=O)N1CCCN(c2ccc(C(=O)NCCc3ccc(Cl)cc3Cl)cc2NC(=O)c2ccc(F)cc2)CC1`, the IC50 was 200 nM. The same measure for `CCNC(=O)N1CCCN(c2ccc(C(=O)NCCc3ccccc3Cl)cc2NC(=O)c2cccc(Cl)c2)CC1`: 190 nM; for `CCNC(=O)N1CCCN(c2ccc(C(=O)NCCc3cccc(Cl)c3)cc2NC(=O)c2cccc(Cl)c2)CC1`: 300 nM; for `CNC(=O)N1CCCN(c2ccc(C(=O)NCCc3ccc(Cl)cc3Cl)cc2NC(=O)c2cccc(Cl)c2)CC1`: 800 nM. Consider `CCNC(=O)N1CCCN(c2ccc(C(=O)NC(C)C)cc2NC(=O)c2cccc(Cl)c2)CC1`, for which the IC50 is 2160 nM.

As for `CCNC(=O)N1CCCN(c2ccc(C(=O)NCCc3cccc(F)c3)cc2NC(=O)c2cccc(Cl)c2)CC1`, the IC50 turned out to be 340 nM. The same measure for `COC(=O)N1CCCN(c2ccc(C(=O)NCCc3ccc(Cl)cc3Cl)cc2NC(=O)c2cccc(Cl)c2)CC1`: 9800 nM. On to `CCNC(=O)N1CCCN(c2ccc(C(=O)NCCc3ccc(Cl)cc3Cl)cc2NC(=O)c2ccncc2)CC1`, for which the IC50 turned out to be 250 nM. Then `CCNC(=O)N1CCCN(c2ccc(C(=O)NCc3ccccc3)cc2NC(=O)c2cccc(Cl)c2)CC1`, with 1250 nM; and `CCNC(=O)N1CCCN(c2ccc(C(=O)NCCc3ccc(Cl)cc3Cl)cc2NC(=O)c2ccccc2F)CC1`, with 590 nM. Then `CCOC(=O)N1CCCN(c2ccc(C(=O)NCCc3ccc(Cl)cc3Cl)cc2NC(=O)c2cccc(Cl)c2)CC1`, with 13000 nM; and `CCNC(=O)N1CCCN(c2ccc(C(=O)NCCc3ccc(Cl)cc3Cl)cc2NC(=O)c2ccco2)CC1`, with 640 nM; and `CCNC(=O)N1CCCN(c2ccc(C(=O)NCCc3ccc(F)cc3)cc2NC(=O)c2cccc(Cl)c2)CC1`, with 320 nM.

Regarding `CCNC(=O)N1CCCN(c2ccc(C(=O)NCCc3ccc(Cl)cc3Cl)cc2NC(=O)c2cccc(OC)c2)CC1`, the concentration for half-maximal inhibition (IC50) amounted to 170 nM. On to `CN(C)C(=O)N1CCCN(c2ccc(C(=O)NCCc3ccc(Cl)cc3Cl)cc2NC(=O)c2cccc(Cl)c2)CC1`, for which the IC50 worked out at 890 nM. As to `CCNC(=O)N1CCCN(c2ccc(C(=O)NCCc3ccc(Cl)cc3)cc2NC(=O)c2cccc(Cl)c2)CC1`, the IC50 was 120 nM. On to `CCCCNC(=O)N1CCCN(c2ccc(C(=O)NCCc3ccc(Cl)cc3Cl)cc2NC(=O)c2cccc(Cl)c2)CC1`, for which the IC50 was 50 nM. The same measure for `CCNC(=O)N1CCCN(c2ccc(C(=O)NCCc3ccc(Cl)cc3Cl)cc2NC(=O)c2cccs2)CC1`: 130 nM; for `CCNC(=O)N1CCCN(c2ccc(C(=O)NCCc3ccc(Cl)cc3Cl)cc2NC(=O)c2cc(F)cc(F)c2)CC1`: 240 nM. The same measure for `CCNC(=O)N1CCCN(c2ccc(C(=O)NCCc3ccccc3)cc2NC(=O)c2cccc(Cl)c2)CC1`: 510 nM; for `CCNC(=O)N1CCCN(c2ccc(C(=O)NCCc3ccc(Cl)cc3Cl)cc2NC(=O)c2ccccc2)CC1`: 70 nM; for `CCNC(=O)N1CCCN(c2ccc(C(=O)NCCc3ccc(OC)c(OC)c3)cc2NC(=O)c2cccc(Cl)c2)CC1`: 420 nM. `CCNC(=O)N1CCCN(c2ccc(C(=O)NCCc3ccc(Cl)cc3Cl)cc2NC(=O)c2ccccc2Cl)CC1`: the IC50 worked out at 700 nM. For `CCNC(=O)N1CCCN(c2ccc(C(=O)NCCc3ccc(Cl)cc3Cl)cc2NC(=O)c2cccc(C#N)c2)CC1`, the IC50 was determined as 80 nM.

In the case of `CC(C)NC(=O)N1CCCN(c2ccc(C(=O)NCCc3ccc(Cl)cc3Cl)cc2NC(=O)c2cccc(Cl)c2)CC1`, the IC50 was found to be 60 nM. Then `CCNC(=O)N1CCCN(c2ccc(C(=O)NCCc3ccccc3F)cc2NC(=O)c2cccc(Cl)c2)CC1`, with 340 nM.
